Bioassay records from PubChem BioAssay.
In the library only some 3.1% were active in any assay of this set; here they are far more common.
PP5 primary = inhibitors of human protein phosphatase 5 (PP5) | P53041 | purified PP5c, OMFP substrate fluorescence | inhibition, % at 6.7 µM | 320,000 compounds, 0.18% hits;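 active means inhibition above the campaign's mean inhibition across all tested compounds plus 3 SD, cut at about 9.5% in these data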;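 further: 0% = DMSO only and 100% = 100 µM cantharidin control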
HCV core dimer = HCV core protein dimerization inhibition | 300,000 compounds, 0.33% hits | TR-FRET GST/Flag-core106 dimerization, 1536-well | inhibition, % at 5 µM;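 active means inhibition above the mean of all tested compounds plus 3 SD, set per screening campaign, cut at about 45% in these data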
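System – GST-tagged and Flag-tagged HCV core protein residues 1-106 · Repeats – one well for each compound · Technique – TR-FRET 671 and 617 nm emission · Doses – one concentration, 5 µM, in 0.5% DMSO · Times – 4 h, 22.5 °C incubation · Also added – Eu donor and XL665 acceptor anti-tag antibodies · Measure – percent inhibition of core106 dimerization signal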
NadD block = NadD (S. aureus) enzyme inhibition | purified NadD enzyme, colorimetric absorbance read-out | inhibition, % at 20 µM | AID 602399 | 360,000 compounds, 0.78% hits; in the data active means inhibition above about 26%
Myeloid diff MLP = myeloid differentiation induction; 360,000 compounds, 1% hits; ER-HoxA9 myeloid progenitors, lysozyme-GFP differentiation, flow cytometry; AID 624256; calls only at 10 µM;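 active means normalized GFP-positive differentiation at or above the plate's own cutoff, the solvent-only control mean plus 3 SD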;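 further: cells exposed to compound for four days before flow analysis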
CTSL1 counter = blocks F. hepatica cathepsin L1 in PFM18AAP counter-screen; recombinant F. hepatica cathepsin L1, Z-Leu-Arg-MCA fluorescence; inhibition, % at 5.96 µM; 300,000 compounds, 0.49% hits; AID 1906;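 active means inhibition above the mean of all tested compounds plus 3 SD, set per screening campaign, cut at about 17% in these data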;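 further: 0% = plate median of test compound wells and 100% = 1 µM Z-Phe-Ala-diazomethylketone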
PP1 counter = counter-screen for PP5 inhibitors: inhibitors of human PP1-alpha. P62136. purified PP1alpha, OMFP fluorescence. inhibition, % at 6.7 µM. 320,000 compounds, 0.9% hits. AID 2235;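 active means inhibition above the mean inhibition of all tested compounds plus 3 SD, computed separately for each screening campaign, cut at about 15% in these data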
Target sequence (P62136 whole entry, looked up): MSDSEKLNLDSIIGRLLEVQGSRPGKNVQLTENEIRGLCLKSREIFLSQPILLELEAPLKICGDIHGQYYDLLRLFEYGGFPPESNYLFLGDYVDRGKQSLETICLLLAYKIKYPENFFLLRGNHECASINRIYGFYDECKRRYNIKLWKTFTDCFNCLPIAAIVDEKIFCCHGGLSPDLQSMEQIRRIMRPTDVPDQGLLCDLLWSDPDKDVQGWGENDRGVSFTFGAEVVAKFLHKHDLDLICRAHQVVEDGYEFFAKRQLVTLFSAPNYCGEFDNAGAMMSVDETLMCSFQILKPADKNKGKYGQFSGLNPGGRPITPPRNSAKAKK
NadD conf = confirmation of Staphylococcus aureus NadD inhibitors | purified S. aureus NadD, colorimetric enzyme assay | shares compounds with NadD block | AID 624309 | inhibition, % at 20 µM | 2,000 compounds, 13% hits; in the data active means inhibition mostly above about 42%, no sharp cut-off; inactive means mostly below about 42%
Numbers without * were called inactive; i = inactive; ? = inconclusive; · = no result shown; + = active, no number; ! = not active in a repeat.

SMILES	PP5 primary	HCV core dimer	NadD block	Myeloid diff MLP	CTSL1 counter	PP1 counter	NadD conf
Cc1cc2cc(CNC(=O)Nc3ccccc3)ccc2[nH]1	-1	4	49*	i	-6	2	-5
Cc1cccc(NS(=O)(=O)c2ccc(C)c(C(=O)NCC(c3cccs3)N3CCOCC3)c2)c1 (stereo not drawn)	·	·	2	i	·	·	·
c1ccc(C[C@H]2CN=C(Nc3ccccc3)N2CC2CCCCCC2)cc1	·	·	-7	i	·	·	·
O=C(C[C@H]1C[C@H](C(=O)N2CCCCC2)[C@@]2(CCc3ccccc3)c3[nH]c4cc(-c5ccco5)ccc4c3CCN2C1=O)NCc1cccc(C(F)(F)F)c1	·	·	54*	i	·	·	25
Cc1cc(C)c2nc(NNC(=O)c3cc(-c4cccs4)nc4ccccc34)sc2c1	3	15	51*	i	-1	6	2
COc1ccc(/C=C2/Sc3ccc(C(=O)NCCN4CCCCCC4)cc3NC2=O)cc1	4	-20	56*	?	0	11	-11
Cc1cc(/C=C2\SC(=S)NC2=O)c(C)n1-c1ccc(O)cc1	2	-10	29	i	3	0	·
CC12CCC3c4ccccc4CCC3(CO1)C2 (stereo not drawn)	·	·	-3	i	·	·	·
CC(=O)Nc1ccc(S(=O)(=O)NC2CC(=O)N(c3ccc4c(c3)OCCO4)C2)cc1 (stereo not drawn)	1	7	3	i	-1	-6	·
CC(C)C[C@@H](CNCC(=O)[C@H](Cc1c[nH]c2ccccc12)NC(=O)c1[nH]cnc1C(=O)N[C@H](CN)CC(C)C)NC(=O)c1nc[nH]c1C(=O)N[C@@H](CC(=O)O)C(=O)O	·	·	31*	i	·	·	45
CNC(=S)Nc1cccc(-c2cnc3ccccc3n2)c1	1	-1	-5	i	0	-4	·
CCNC(=O)c1cc2c(c(-c3cccc(-c4ccccc4F)c3)n1)[C@H](CCO)N(C(=O)CC)C2	·	·	-5	i	·	·	·
Cc1nn2c(-n3ccnc3C)c3c(nc2c1-c1ccccc1)CCC3	0	2	1	i	7	-2	·
Cc1c(OCC(=O)C(C)(C)C)ccc2c(-c3ccccc3)cc(=O)oc12	3	6	-1	i	5	6	·
COc1ccc(C(=O)Nc2nc3c(s2)Cc2cc(OC)ccc2-3)cc1	0	20	38*	i	3	5	9
CCOC(=O)c1c(-c2ccccc2)csc1NC(=O)/C(C#N)=C\c1ccc(O)c(OC)c1	·	·	35*	+	·	·	24
Cc1sc2ncnc(N3CCC(C(=O)Nc4nnc(SCc5ccccc5F)s4)CC3)c2c1C	1	12	47*	i	0	-11	4
Cc1ccccc1N1CCN(CCN2C(=O)CC(=C3c4ccccc4-c4ccccc43)C2=O)CC1	4	4	31*	i	5	13	39
C=CCn1c(C)cc(-c2csc(NC(=O)C3CCN(c4ncnc5sc(C)c(C)c45)CC3)n2)c1C	·	·	32*	i	·	·	27
COc1ccc(C(O)c2ncc(-c3cccc(OCc4ccccc4)c3)[nH]2)cc1F (stereo not drawn)	·	·	12	i	·	·	·
NC(=O)C1=C[C@@H](c2coc3ccccc3c2=O)C[C@@H](OCCCCO)O1	1	8	1	i	-7	-1	·
O=S(=O)(/N=C(/Nc1ccc(Cl)c(S(=O)(=O)Nc2ccccc2Cl)c1)c1ccc(F)cc1)c1ccccc1	5	20	41*!	i	1	6	55*
COc1ccccc1N/C=C/c1onc(C)c1[N+](=O)[O-]	4	-14	1	i	4	3	·
O=C(C[C@@H]1C/C=C\CC[C@H](Cc2ccc(F)cc2)C(=O)OC[C@@H]2CCCN2C1=O)NCCO	·	·	1	i	·	·	·
O=C(Nc1cccc(-c2ccc(N3CCCCC3)nn2)c1)C(F)(F)F	3	-3	2	i	2	-4	·
CCOC(=O)c1sc(NC(=O)c2cc(-c3ccccc3C)nc3ccccc23)c(C#N)c1C	0	29	48*	i	1	-1	29
Nc1c(S(=O)(=O)c2ccccc2)c2nc3ccccc3nc2n1Cc1ccco1	2	8	10	i	5	3	·
Cc1cccc(Nc2nnc(SC/C(O)=C(\C#N)c3nc4ccccc4[nH]3)s2)c1C	2	34	45*	i	5	9	41
